Results gathered from unrelated publications.
Each line is one published result; the experiments were not run side by side.
Target: Protein kinase C epsilon type (PRKCE, Homo sapiens, UniProt Q02156)
Residues used in one study (Q02156 1-737): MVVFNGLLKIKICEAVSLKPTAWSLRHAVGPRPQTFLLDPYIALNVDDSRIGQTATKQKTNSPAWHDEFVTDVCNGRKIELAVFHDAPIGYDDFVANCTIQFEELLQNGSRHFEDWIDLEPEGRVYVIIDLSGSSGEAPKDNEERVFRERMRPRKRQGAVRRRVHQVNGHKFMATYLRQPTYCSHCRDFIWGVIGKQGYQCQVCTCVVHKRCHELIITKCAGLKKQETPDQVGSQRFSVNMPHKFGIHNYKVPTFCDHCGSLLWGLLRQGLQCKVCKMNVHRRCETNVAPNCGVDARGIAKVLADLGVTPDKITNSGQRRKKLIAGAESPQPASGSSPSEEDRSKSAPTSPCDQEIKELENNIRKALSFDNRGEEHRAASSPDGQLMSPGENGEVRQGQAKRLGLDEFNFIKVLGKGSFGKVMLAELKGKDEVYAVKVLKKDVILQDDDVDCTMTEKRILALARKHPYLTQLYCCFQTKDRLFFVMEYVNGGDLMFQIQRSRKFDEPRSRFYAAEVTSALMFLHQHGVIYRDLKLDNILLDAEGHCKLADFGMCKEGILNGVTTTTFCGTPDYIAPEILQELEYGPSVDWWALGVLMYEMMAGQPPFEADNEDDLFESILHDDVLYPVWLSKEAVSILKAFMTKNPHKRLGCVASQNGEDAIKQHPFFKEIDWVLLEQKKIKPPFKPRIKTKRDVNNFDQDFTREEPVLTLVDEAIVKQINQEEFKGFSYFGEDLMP

CN(C(=O)c1ccccc1)c1cc(N(C)c2ccc3c(c2)CCc2ccc(C(=O)NCCN4CCOCC4)cc2C3=O)ccc1F — remaining binding (cell-free assay, competition with immobilised ligand; 1 µM): 87%
O=C(NCCCN1CCOCC1)c1ccc(Nc2nccc(-c3cc4ccccc4s3)n2)cc1 — remaining binding (binding, competition with immobilised ligand; 1 µM): 71%
CN(C)C(=O)Cn1cc(-c2nc(C3(c4ccc(-c5cnc(N)nc5)cc4)CC3)no2)cn1 — remaining binding (cell-free assay, competition with immobilised ligand; 1 µM): 90%
N[C@@H]1CCN(c2nccc(-c3cnn4ncccc34)n2)C1 — remaining binding (binding; 1 µM): 97%
C[C@@H]1CN(c2ccc3ncc(-c4ccc5[nH]nc(C6CC6)c5c4)n3n2)C[C@H](C)O1 — remaining binding (binding, competition with immobilised ligand; 0.5 µM): 64%
COc1cc(-c2cn(C3CCc4c(F)cccc4N(CC(F)(F)F)C3=O)nn2)ccc1-n1cnc(C)c1 (centres unmarked) — remaining binding (cell-free assay, competition with immobilised ligand; 1 µM): 100%
c1cnn2ncc(-c3ccnc(N4CCC45COC5)n3)c2c1 — remaining binding (binding; 1 µM): 100%
N#Cc1ccccc1CSc1nnc2c(n1)[nH]c1ccccc12 — remaining binding (binding, competition with immobilised ligand; 10 µM): 100%
COc1ccc2c(O[C@@H]3C[C@H]4C(=O)N[C@]5(C(=O)O)CC5/C=C\CCCCC[C@H](NC(=O)OC5CCCC5)C(=O)N4C3)cc(-c3csc(NC(=O)C(C)C)n3)nc2c1C (some centres unmarked) — remaining binding (cell-free assay, competition with immobilised ligand; 1 µM): 58%
c1cncc(-c2cccc(Nc3nccc(NC4CCCCC4)n3)c2)c1 — remaining binding (binding, competition with immobilised ligand; 10 µM): 46%
CN(CCCC(F)(F)F)c1nccc(-c2cnn3ncccc23)n1 — remaining binding (binding; 1 µM): 82%
CNC(=O)[C@@H]1CC[C@@H](n2c(-c3ccc4cnccc4c3)nc3ccc(C(=O)NCc4cccc(C(N)=O)c4)cc32)C1 — remaining binding (binding, competition with immobilised ligand; 1 µM): 85%
CC1CCCN1c1nccc(-c2cnn3ncccc23)n1 (centres unmarked) — remaining binding (binding; 1 µM): 100%
CC(C)(C)c1ccc(-c2nc(CBr)nn2-c2cccc(O)c2)cc1 — remaining binding (cell-free assay, competition with immobilised ligand; 10 µM): 73%
C[C@@H]1CCN(c2nccc(-c3cnn4ncccc34)n2)C1 — remaining binding (binding; 1 µM): 100%
CCC(=N\O)/C(C)=C/c1ccc(F)cc1 — remaining binding (cell-free assay, competition with immobilised ligand; 1 µM): 76%
O=C(NCCCN1CCOCC1)c1ccc(Nc2ncc(Cl)c(-c3ccc(Cl)s3)n2)cc1 — remaining binding (binding, competition with immobilised ligand; 1 µM): 67%
